Measurements reported in the EternaBench riboswitch data.

Test system: MS2 coat protein
Assay: apparent Kd, MS2 coat protein; higher = weaker binding; RNA-MaP array; FMN 200 µM where present
In short: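 Apparent Kd: the median of filtered binding-curve fits from single clusters. Designs were transcribed on Illumina sequencing-chip clusters by stalled E. coli RNA polymerase and titrated with SNAP-549-labelled MS2 coat protein from 0.7 or 1.5 nM, doubling to 3 µM, in 100 mM Tris-HCl pH 7.5, 80 mM KCl, 4 mM MgCl2, BSA, DTT, yeast tRNA and Tween-20. Each series ran without and then with constant ligand, and green signal was normalised to red-channel RNA signal and control-cluster median Fmax.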

[1] = designed as: OFF switch for flavin mononucleotide, no ligand
[2] = ligand present: flavin mononucleotide, designed as: OFF switch for flavin mononucleotide
[3] = designed as: ON switch for flavin mononucleotide, no ligand
[4] = ligand present: flavin mononucleotide, designed as: ON switch for flavin mononucleotide

Sequence	apparent Kd [1]	apparent Kd [2]	apparent Kd [3]	apparent Kd [4]
CACCGUUAAAGAGGAUAUCGUACAUGAGGAUCACCCAUGUAAUAAAUGAGAAUUUCGGAUGUAUGCGAGAAGGCUUAAAUCGGC	52.9 nM	48.3 nM	–	–
GAGUCUCUAUUAGAACCGAUACGAACAUGAGGAUCACCCAUGUAGGAUAUGCUAAAAGUUGUGUUGCAGAAGGACAUUUAAUGC	11.2 nM	10.9 nM	–	–
UAGAAGUCAGGAUAUCCAGCUCGUCACUUGCGUGAUGAGUUGGAGAAGGGACAUGAGGAUCACCCAUGUAAAGA	61.9 nM	57.8 nM	–	–
GGUUCCAACACAGGAUAUGCUAUCCUUUGGGUAGCAGAAGGGUGAAAACAUGAGGAUCACCCAUGUGGAACCGGGCGUGAGCCC	–	–	412 nM	46.5 nM
GCUGCAUAGGCAGGAUAUGCAAAAGCAGAUGCAAAGCAUCUGCAAUAAACAUGAGGAUCACCCAUGUAGAAGGGCCUGUGCAGU	20.8 nM	19.4 nM	–	–
GUCAGCUCGUGAGGAUAUAAAACACUGCUUCGGCAGUGUAUUAAGAUCACAUGAGGAUCACCCAUGUAGAAGGCACGAGCUGAU	5.05 nM	6.38 nM	–	–
CGUGCGUAUGUGAGGAUAUGCUGGUCCUUGGAUCGGCAGAAGGCACAUGAGGAUCACCCAUGUGGUGUCGUCCA	85.8 nM	64.5 nM	–	–
ACAAAUCAUGUAGGAUAUCGAUUGCGUCGCGAUCGAGAAGGACAAGAGGGUCACCCUUGUACAUGAGGAUCACCCAUGUCAUGA	193 nM	120 nM	–	–
GCGUUGAACGAGAAGGCCAAUACAUGAGGAUCACCCAUGUUAAGAUGUUUUGGAGGAUAUCGUACGUCGUCUCAUGAGCAACGC	6.21 nM	7.03 nM	–	–
GCGCUGCAGCGGUGCACGAGACAUGAGGAUCACCCAUGUGACAGAAGGGACUUGUUAAAGGUAGGUCAGGAUAUGUCUUAAAAG	–	–	190 nM	59.8 nM
UUAACACAUGAGGAUCACCCAUGUUAGGAUAUUGUGGUGGGAACAACUGGGAAACGCACGAGAAGGGACACACA	35.7 nM	26.2 nM	–	–
GCCGGUUCAGUUAGGAUAUUCGACACACCUCUCUAGAAGAAGGAACAUGAGGAUCACCCAUGUGAUUCCUACCG	46.7 nM	56.6 nM	–	–
AAGUCGAGUAAUAAAUAAGAUCUACAUGAGGAUCACCCAUGUAAGGAUAUGCAGUGGAAUACACUGCAGAAGGUACAUCUCGAC	14 nM	35 nM	–	–
AUGCCUUAUGUAGGAUAUGCAUAGAGUUGCUAUGCAGAAGGACAUGAGGAUCACCCAUGUAUGUAUACCUUACAAAUCUAGCAU	38.6 nM	230 nM	–	–
CUGUGACGGUGCGCAAGUGGACGGAGAAGGCACACAUGAGGAUCACCCAUGUGAGCCUGCUAUUGUGAGGAUAUCCGUUCGUAC	5.52 nM	7.02 nM	–	–
UAGUGGCAAGGAUAUACAGUGGAGAGGAUUGCAAGAGGUGGACAUGAGGAUCACCCAUGUAGAAGGUGCAGAGA	298 nM	182 nM	–	–
AUACUGAGCGUAAAUUACCUGAACAUGAGGAUCACCCAUGUGGAGGAUAUUGACCUAGCAAAGCUCGAGAAGGCCACUGGGAUG	32.3 nM	18.7 nM	–	–
UUGUACAUUCGAGGAUAUCGGAGAGAGAUCAUUCGAGAAGGCGAUUCAUGAUGUAUUAUCCUGGACAUGAGGAUCACCCAUGUA	–	–	111 nM	65.9 nM
UUUUAACAUGAGGAUCACCCAUGUGAGGAUAUCGAAAUUUAUAUUAAUAUUAUUUAAACGAGAAGGCACAUUUU	65.2 nM	87 nM	–	–
UUAGGACAUGAGGAUCACCCAUGUGAGGAUAUGCUGCAGGGAGGUCCCAGCAAUAUUCGUAGAAGGCAUAAGGG	221 nM	177 nM	–	–
GCUUUACUGGUCAGGAUAUACAUUUGCUACUCUUUGUAGAAGGGACAUGAGGAUCACCCAUGUACUUUACAUUC	15.3 nM	16.6 nM	–	–
AAUCCACAUGAGGAUCACCCAUGUGAGGAUAUCGUGCAGAAAAAAAAAAAAAACUGCACGAGAAGGCACAUGGA	160 nM	69.1 nM	–	–
GGAUGUCAAAGACAUCCAAUUCGAACAUGAGGAUCACCCAUGUAGGAUAUGCUACUCAAAGAGUAGCAGAAGGACAUGUGCUUU	36.6 nM	183 nM	–	–
